Screening data as filed in PubChem.
The list is not random: actives were taken first. Their share in the collection is about 1.5%.
Myeloid diff MLP = promotes myeloid progenitor differentiation. ER-HoxA9 myeloid progenitors, lysozyme-GFP differentiation, flow cytometry. calls only at 10 µM. 360,000 tested, 1% active. AID 624256;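 active = normalized GFP-positive differentiation at or above the plate's own cutoff, the solvent-only control mean plus 3 SD; inconclusive = no clear call, values can overlap the other calls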;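 note: cells exposed to compound for four days before flow analysis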
SENP1 inh = SENP1 (human) catalytic domain inhibition; Q9P0U3; recombinant SENP1 catalytic domain, CyPet-SUMO1-YPet FRET cleavage; inhibition, % at 10 µM; 360,000 tested, 0.21% active; AID 624204;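 active = inhibition at least 30% at 10 µM, raw YFP signal under a set limit, fluorescence ratio 0.5 to 1.5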;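 note: 0% = enzyme with DMSO and 100% = no enzyme wells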
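system = hSENP1 catalytic domain, recombinant | reagent = SFCypet-SUMO1-SFYpet substrate at 25 nM | doses = one dose per compound, 10 µM, 0.5% DMSO | incubation = enzyme reaction for 50 min at room temperature, dark | measured by = FRET, CFP and YFP emission | controls = no-enzyme low, enzyme-DMSO high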
Platelet DG rel = modulates dense granule release in human platelets. human platelet-rich plasma, SFLLRN dense granule ATP release, luminescence. inhibition, %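 (compounds screened at 7.5 µM in platelet-rich plasma)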. 300,000 tested, 0.22% active. AID 1663;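 active = mean replicate score, as percent of positive control, at or above 50; inconclusive = mean below 50 but at least one replicate at or above 50; inactive = mean and every replicate below 50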
VLA-4 inh = inhibition in a human VLA-4 binding assay. VLA-4 expressing cells, ligand binding flow cytometry. inhibition, % (about 7 µM as worked out from the volumes in the protocol). P13612. 330,000 tested, 0.2% active; in the data active = inhibition above about 50%
VLA-4 allo CP = human VLA-4 allosteric modulation in cherry picked compounds. inhibition, % at 6.7 µM. 1,300 tested, 2% active. U937 cells, HUTS-21 LIBS mAb binding, flow cytometry; LDV ligand present at threefold Kd. shares compounds with VLA-4 inh; in the data active = inhibition above about 40%;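 note: 0% = ligand without compound and 100% = no ligand background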
An asterisk follows results filed as active; i = inactive; ? = inconclusive; . = not tested or not shown; + = active, no number; ! = not confirmed by another sample.

SMILES | Myeloid diff MLP | SENP1 inh | Platelet DG rel | VLA-4 inh | others
Cc1nc2ccccc2c(=O)n1-c1ccc(Cl)cc1[N+](=O)[O-] | i | 1 | -2 | 1
COc1ccc(/C=N/N=C(/N)N[N+](=O)[O-])c(OC)c1 | i | 2 | 121* | 2
Cc1ccc(NC(=O)CC[C@H]2O[C@@H](n3cnc4c(NC(=O)c5ccccc5)ncnc43)[C@H](O)[C@@H]2O)cc1C | i | 3 | . | .
Cc1ccc(-c2cc(-c3ccccc3)cc(-c3ccccc3)[n+]2-c2ccccc2)cc1 | ? | -3 | 0 | -1
Cc1ccc(-c2cc(-c3ccc(C)cc3)[n+](-c3ccccc3)c(-c3ccc(C)cc3)c2)cc1 | ? | -3 | 7 | 54* | VLA-4 allo CP=3
O=C(Cn1cc(C(=O)c2ccccc2F)c2ccccc21)NCc1ccco1 | i | 0 | -7 | 0
NCCc1ccc(OCc2ccccc2)c(OCc2ccccc2)c1 | i | 1 | . | 74* | VLA-4 allo CP=29
COC(=O)C1=C(c2ccc(Cl)c(C(F)(F)F)c2)C[C@@H]2CC[C@H]1N2C(=O)NCc1cc(C)oc1C(F)(F)F | i | 1 | . | 26
CN1CCC(O)(c2ccc(Cl)cc2)C(C(=O)c2ccc(Cl)cc2)C1 (configuration not stated) | i | 0 | 1 | 9
CC1CCCN(C(=O)CN2C3CCC2CC(O)(c2ccc(F)cc2)C3)C1 (configuration not stated) | i | 4 | 1 | 18
COCCNC(=O)Cn1cc(C(=O)c2ccccc2F)c2ccccc21 | i | 0 | -1 | 6 | VLA-4 allo CP=1
COc1ccc(CCN)cc1OC | i | 2 | 8 | -7
Cc1[nH]c2ccccc2c1CCCNC1CCCCC1 | + | -7 | 11 | -35
CC(C)(C)C(=O)C(Oc1ccc(Cl)cc1)n1cncn1 (configuration not stated) | i | 0 | . | .
COc1ccc2c(c1O)C13CCN(C)C(C2)C1CCC(=O)C3 (configuration not stated) | i | 0 | 5 | 0
Nc1ncc2[nH]cnc2n1 | i | 2 | -10 | 53*! | VLA-4 allo CP=2
C=CCn1c(O)c(C(C)=O)c(=O)[nH]c1=O (tested in a mixture with another compound) | i | -2 | -18 | 2
N/C(=N\N=C/c1ccc(-c2ccc(O)c(C(=O)O)c2)o1)N[N+](=O)[O-] | i | 0 | 8 | 4
COc1cccc(C(c2nnnn2-c2ccc3c(c2)OCCO3)N2CCC(n3c(=O)[nH]c4ccccc43)CC2)c1OC (configuration not stated) | + | 2 | . | .
O=C(c1ccccc1F)N1C[C@H]2C[C@@H](C1)c1cccc(=O)n1C2 | i | 0 | 2 | -11
Cn1ncnc2c(=O)n(C)c(=O)nc1-2 | ? | 38* | 4 | 42
Cc1[nH]c2ccccc2c1CCN | i | -10 | 13 | -2
C[N+]1(C)C2CCC1CC(OC(=O)c1ccccc1)C2 (configuration not stated) | i | 0 | 0 | 4 | VLA-4 allo CP=-3
O=c1[nH]cnc2nc(-c3ccc(N(CCCl)CCCl)cc3)[nH]c12 | i | -6 | . | .
CCC(=O)[C@@H](C)[C@@H](O)[C@H](C)C[C@@H](C)C1OC(=O)C[C@@]2(O)CC=C(C)C(O2)C(C)=CCCC[C@H](O[C@H]2C[C@@H](OC(N)=O)[C@H](O)[C@@H](C)O2)C=C[C@H](C)C[C@H]1C (some centres not stated) | . | 2 | . | .
SMILES | Myeloid diff MLP | SENP1 inh | Platelet DG rel | VLA-4 inh | others
c1ccc2c3c([nH]c2c1)CNCC3 | + | -2 | 4 | -10
CCNC(=O)C1OC(n2cnc3c(N)ncnc32)C(O)C1O (configuration not stated) | i | -1 | 95* | -8
CC1CCCN(C(=O)CCl)C1 (configuration not stated) | i | 1 | 8 | 56*
COC(=O)C1C(OC(=O)c2ccccc2)CC2CCC1N2C (configuration not stated) | i | -1 | -1 | 3 | VLA-4 allo CP=-5
O=c1ccc2cc3ccoc3c(O)c2o1 | i | -21 | . | 2
CC(C)N1CC=C(c2c[nH]c3ccccc23)CC1 | + | -8 | -15 | -1
CC(Cc1ccsc1)NCc1cn[nH]c1-c1ccc(F)cc1F (configuration not stated) | i | -2 | 4 | -5
